Results taken from ChEMBL document CHEMBL1144043, “Second-generation aspirin and indomethacin prodrugs possessing an O(2)-(acetoxymethyl)-1-(2-carboxypyrrolidin-1-yl)diazenium-1,2-diolate nitric oxide donor moiety: design, synthesis, biological evaluation, and nitric oxide release studies” (J Med Chem, 2008).

Key:
[1] = test system: Rattus norvegicus; assay: Antiinflammatory activity against carrageenan-induced foot paw edema in rat; format: functional
In short: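 Carrageenan-induced rat paw edema after oral administration; ED50 taken as the dose lowering the inflammatory response by 50% in the group of animals (n = 4).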

[2] = test system: Rattus norvegicus; assay: Analgesic activity against sodium chloride-induced abdominal constriction in rat at 277 umol/kg, po after 30 mins; format: functional, Abdomen
In short: (§1)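 4% NaCl-induced writhing (abdominal constriction) assay in rats after oral dosing; writhing inhibition scored at 30 and 60 min post-dose; reported as % inhibition, mean ± SEM, n = 4.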

[3] = test system: Rattus norvegicus; assay: Analgesic activity against sodium chloride-induced abdominal constriction in rat at 277 umol/kg, po after 60 mins; format: functional, Abdomen; in short: as §1
[4] = test system: Rattus norvegicus; assay: Toxicity in rat assessed as ulcer index at 1.38 mmol/kg, po after 6 hrs; format: organism-based; conditions: in vivo
In short: (§2)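 Rats fasted 24 h (water allowed) were dosed orally in 1.7 mL 1% methylcellulose; vehicle controls received the same. Stomachs were removed 6 h later after CO2 euthanasia. Ulcer index is the summed ulcer length (mm) per stomach averaged over n = 4, given as mean ± SEM.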

[5] = test system: Rattus norvegicus; assay: Analgesic activity against sodium chloride-induced abdominal constriction in rat at 84 umol/kg, po after 30 mins; format: functional, Abdomen; in short: as §1
[6] = test system: Rattus norvegicus; assay: Analgesic activity against sodium chloride-induced abdominal constriction in rat at 84 umol/kg, po after 60 mins; format: functional, Abdomen; in short: as §1
[7] = test system: Rattus norvegicus; assay: Toxicity in rat assessed as ulcer index at 0.08 mmol/kg, po after 6 hrs; format: organism-based; conditions: in vivo; in short: as §2
[8] = Effect on nitric oxide release in phosphate-buffered solution at pH 7.4 by Sievers nitric oxide analyzer; format: functional
In short: (§3)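 Compound in DMSO injected into a sealed cell holding deoxygenated 0.1 M phosphate buffer (3 mL, pH 7.4) with 50 µM DTPA at 37 °C. NO is carried by N2 purge to a chemiluminescence analyzer, and AUC is converted with a calibration curve to mol NO/mol compound. The time to about 50% of theoretical NO is read graphically from time vs mol NO/min curves.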

[9] = Effect on nitric oxide release assessed as time required to detect more than 90% of NO/mol of compound by Sievers nitric oxide analyzer; format: functional
In short: (§4)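 Porcine liver esterase (29 units, suspension in 3.2 M ammonium sulfate) in phosphate buffer (3 mL) at pH 8.0, 37 °C; compound injected as a DMSO solution. NO is swept by N2 to a chemiluminescence analyzer and AUC is quantified against a calibration curve. The time to more than 90% of theoretical NO is read graphically from time vs mol NO/min curves.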

[10] = test system: Rattus norvegicus; assay: Analgesic activity against sodium chloride-induced abdominal constriction in rat at 68 umol/kg, po after 30 mins; format: functional, Abdomen; in short: as §1
[11] = test system: Rattus norvegicus; assay: Analgesic activity against sodium chloride-induced abdominal constriction in rat at 68 umol/kg, po after 60 mins; format: functional, Abdomen; in short: as §1
[12] = Effect on nitric oxide release in phosphate-buffered solution in presence of porcine liver esterase by Sievers nitric oxide analyzer; format: functional; in short: as §4
[13] = Effect on nitric oxide release phosphate-buffered solution assessed as time required to detect about 50% of NO/mol of compound by Sievers nitric oxide analyzer; format: functional; in short: as §3
[14] = test system: Rattus norvegicus; assay: Analgesic activity against sodium chloride-induced abdominal constriction in rat at 48 umol/kg, po after 30 mins; format: functional, Abdomen; in short: as §1
[15] = test system: Rattus norvegicus; assay: Analgesic activity against sodium chloride-induced abdominal constriction in rat at 48 umol/kg, po after 60 mins; format: functional, Abdomen; in short: as §1

Activity [12] | Structure (SMILES) | ED50 [1] [µmol/kg] | UI [4] | UI [7] | Activity [8] | TIME [9] [h] | TIME [13] [h] | other results
 | CC(=O)Oc1ccccc1C(=O)O [ASPIRIN] | 710 | 51.4 |  |  |  |  | Activity [2]: 56.5%; Activity [3]: 64.3%
 | COc1ccc2c(c1)c(CC(=O)O)c(C)n2C(=O)c1ccc(Cl)cc1 [INDOMETHACIN] | 11.8 |  | 64.5 |  |  |  | Activity [5]: 51.8%; Activity [6]: 67.6%
 | O=C(O)[C@@H]1CCCN1/[N+]([O-])=N/O |  |  |  | 2 | 0.0005 |  | 
1.9 | CC(=O)OCO/N=[N+](\[O-])N1CCC[C@H]1C(=O)OCOC(=O)c1ccccc1OC(C)=O | 314 | 0.75 |  | 1.1 | 0.04 | 43 | Activity [10]: 24.6%; Activity [11]: 65.8%
1.8 | COc1ccc2c(c1)c(CC(=O)OCOC(=O)[C@@H]1CCCN1/[N+]([O-])=N/OCOC(C)=O)c(C)n2C(=O)c1ccc(Cl)cc1 | 18.5 |  | 0 | 1.1 | 0.0533 | 45 | Activity [14]: 36.3%; Activity [15]: 61.5%
